Laboratory results from ChEMBL document CHEMBL3352463, “Brain-penetrant, orally bioavailable microtubule-stabilizing small molecules are potential candidate therapeutics for Alzheimer's disease and related tauopathies” (J Med Chem, 2014).
The source made the active and inactive calls. No cut-off for these calls is given here.

Key:
[1] = Drug level in CD1 mouse plasma at 5 mg/kg, ip after 1 hr by LC-MS/MS system; type: ADME, organism-based; parameters: dose 5 mg/kg, route intraperitoneal
Outline: (§1)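 2-month-old CD1 mice (about 20 g) given 5 mg/kg ip; brain and plasma sampled at 1 h. Hemispheres sonicated in 10 mM ammonium acetate pH 5.7 (1:2 w/v); plasma from EDTA blood spun 4500g, 10 min, 4 °C. Acetonitrile extraction, then UPLC-MS/MS in positive ESI MRM mode. Quantified against spiked standard curves at 0.005–5 μM in matching matrix.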

[2] = Drug level in CD1 mouse brain at 5 mg/kg, ip after 1 hr by LC-MS/MS system; type: ADME, organism-based; parameters: dose 5 mg/kg, route intraperitoneal; settings: read-out: Drug uptake; outline: as §1
QBI293 [3] = assay: Induction of microtubule stabilization in human QBI293 cells assessed as increase in acetylated alpha-tubulin at 1 uM after 4 hrs by ELISA relative to vehicle treated control; type: cell-based
Outline: (§2)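 QBI293 cells exposed to compound at 1 μM. Acetylated α-tubulin expressed as fold-change over vehicle-treated cells and over cells given 0.1 μM cevipabulin as positive control. Significance by two-tailed t-test.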

[4] = Ratio of drug level in brain to plasma in CD1 mouse at 5 mg/kg, ip after 1 hr by LC-MS/MS system
[5] = target: ATP-dependent translocase ABCB1 (Homo sapiens, UniProt P08183); assay: Inhibition of human P-glycoprotein expressed in NCI/ADR-RES cells assessed as reduction of calcein-AM transport after 20 mins by fluorescence assay; type: cell-based
QBI293 [6] = assay: Induction of microtubule stabilization in human QBI293 cells assessed as increase in acetylated alpha-tubulin at 1 uM after 4 hrs by ELISA relative to 0.1 uM treated triazolopyrimidines cevipabulin; type: cell-based; outline: as §2
Mus musculus = assay: Induction of microtubule stabilization in wild type mouse assessed as increase in acetylated alpha-tubulin level in brain at 1 mg/kg, ip after 4 to 6 days; type: functional, organism-based; parameters: dose 1 mg/kg
Outline: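 Wild-type mice (n = 3 per group) dosed 1 mg/kg ip once daily for 4 or 6 days; acetylated α-tubulin measured in brain homogenates, expressed relative to controls; significance by ANOVA with Dunnett's multiple comparison test.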

[7] = Elimination half life in CD1 mouse brain at 5 mg/kg, ip after 1 hr by LC-MS/MS system; type: ADME, organism-based; parameters: dose 5 mg/kg, route intraperitoneal; settings: read-out: beta t1/2 (converted)
Outline: (§3)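 Female? no—2-month-old CD1 mice (20 g average) given 5 mg/kg ip; plasma (EDTA blood, centrifuged 4500g, 10 min, 4 °C) and brain hemispheres (homogenized in 10 mM ammonium acetate pH 5.7) sampled over 16 h. Acetonitrile extraction, LC-MS/MS by MRM against spiked standard curves (0.005–5 μM). Half-life from elimination rate constant, slope of ln concentration vs time at 4, 8 and 16 h.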

[8] = Ratio of AUC for drug level in brain to plasma in CD1 mouse at 5 mg/kg, ip after 1 hr by LC-MS/MS system; type: ADME, organism-based; parameters: dose 5 mg/kg, route intraperitoneal; settings: brain and plasma, read-out: Ratio AUC
Outline: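 2-month-old CD1 mice given 5 mg/kg ip; brain hemispheres (homogenized 1:2 w/v in 10 mM ammonium acetate pH 5.7) and EDTA plasma collected over a 16 h time course. Acetonitrile-precipitated supernatants quantified by LC-MS/MS (MRM, positive ESI) with spiked standard curves 0.005–5 μM.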

[9] = Elimination half life in CD1 mouse plasma at 5 mg/kg, ip after 1 hr by LC-MS/MS system; type: ADME, organism-based; parameters: dose 5 mg/kg, route intraperitoneal; settings: read-out: beta t1/2 (converted); outline: as §3
[10] = Ratio of AUC for free drug level in brain to plasma in CD1 mouse at 5 mg/kg, ip after 1 hr by LC-MS/MS system; type: ADME, organism-based; parameters: dose 5 mg/kg, route intraperitoneal; settings: brain and plasma
QBI293 [11] = assay: Induction of microtubule stabilization in human QBI293 cells assessed as increase in acetylated alpha-tubulin at 0.1 uM after 4 hrs by ELISA relative to vehicle treated control; type: cell-based
QBI293 [12] = assay: Induction of microtubule stabilization in human QBI293 cells assessed as increase in acetylated alpha-tubulin at 100 nM after 4 hrs by immunofluorescence assay relative to control; type: cell-based
Outline: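 QBI293 cells incubated 4 h with test compound (100 nM), colchicine (1 μM) or no compound; acetylated α-tubulin visualized by immunofluorescence to assess microtubule number/organization.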

[13] = Ratio of drug level in brain to plasma in CD1 mouse at 5 mg/kg, ip after 1 hr by LC-MS/MS system; type: ADME, organism-based; parameters: dose 5 mg/kg, route intraperitoneal; settings: brain and plasma, read-out: BPR
Outline: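 CD1 mice (2 months, about 20 g) dosed 5 mg/kg ip; brain and plasma taken at 1 h. Each extracted with acetonitrile and measured by LC-MS/MS MRM against matrix standard curves (0.005–5 μM). Value is the brain concentration divided by the plasma concentration.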

ATP-dependent translocase ABCB1, sequence (P08183 whole entry): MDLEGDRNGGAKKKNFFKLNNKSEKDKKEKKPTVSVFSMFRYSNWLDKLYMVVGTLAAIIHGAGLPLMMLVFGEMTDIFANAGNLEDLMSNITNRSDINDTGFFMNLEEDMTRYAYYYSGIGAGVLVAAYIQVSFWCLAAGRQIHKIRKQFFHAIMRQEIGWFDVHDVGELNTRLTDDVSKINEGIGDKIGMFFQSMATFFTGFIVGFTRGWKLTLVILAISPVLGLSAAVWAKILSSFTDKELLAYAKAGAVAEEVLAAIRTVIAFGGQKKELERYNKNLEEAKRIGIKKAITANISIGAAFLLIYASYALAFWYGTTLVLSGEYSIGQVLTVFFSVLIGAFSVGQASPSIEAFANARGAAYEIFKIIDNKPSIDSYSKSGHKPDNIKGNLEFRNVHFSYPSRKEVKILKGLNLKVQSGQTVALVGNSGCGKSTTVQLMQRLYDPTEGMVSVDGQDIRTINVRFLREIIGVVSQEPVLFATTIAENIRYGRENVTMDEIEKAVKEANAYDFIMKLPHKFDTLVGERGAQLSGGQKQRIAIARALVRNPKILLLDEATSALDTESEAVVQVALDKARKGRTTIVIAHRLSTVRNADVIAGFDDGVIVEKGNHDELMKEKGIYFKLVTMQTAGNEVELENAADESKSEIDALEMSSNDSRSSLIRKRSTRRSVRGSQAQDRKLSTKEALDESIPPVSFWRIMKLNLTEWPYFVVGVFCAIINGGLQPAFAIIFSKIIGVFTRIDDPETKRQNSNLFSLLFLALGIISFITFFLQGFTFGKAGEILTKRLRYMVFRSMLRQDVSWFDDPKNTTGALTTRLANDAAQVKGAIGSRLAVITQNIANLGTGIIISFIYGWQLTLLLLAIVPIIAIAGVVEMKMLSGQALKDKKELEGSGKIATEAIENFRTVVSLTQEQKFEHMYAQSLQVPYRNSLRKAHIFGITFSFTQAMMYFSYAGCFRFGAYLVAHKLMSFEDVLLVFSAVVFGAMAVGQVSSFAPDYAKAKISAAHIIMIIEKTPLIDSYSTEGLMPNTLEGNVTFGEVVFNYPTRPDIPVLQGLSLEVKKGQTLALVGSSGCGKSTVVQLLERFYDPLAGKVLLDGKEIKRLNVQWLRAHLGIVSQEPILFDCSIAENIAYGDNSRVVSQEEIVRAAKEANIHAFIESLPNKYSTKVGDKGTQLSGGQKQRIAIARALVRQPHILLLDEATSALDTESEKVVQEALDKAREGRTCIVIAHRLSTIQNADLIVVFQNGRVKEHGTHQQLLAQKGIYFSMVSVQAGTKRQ

SMILES	concentration at 1 h [1] [µM]	concentration at 1 h [2] [µM]	fold change (FC) (QBI293 [3])	BPR [4]	fold change (FC) (QBI293 [6])	also measured
C[C@H](Nc1c(-c2c(F)cc(OCCCNc3ccccc3)cc2F)c(Cl)nc2ncnn12)C(F)(F)F	0.075	0.12	1	1.6		
C[C@H](Nc1nc(-c2cnccn2)nc(Cl)c1-c1c(F)cc(F)cc1F)C(F)(F)F	5	2.9	2.7		0.9	inhibition (INH) [5]: Not Active; Activity (Mus musculus): Active; half-life [7]: 15 h; Kp at 1 h [8]: 0.72; half-life [9]: 15 h; Kp uu at 1 h [10]: 1.7
C[C@H](Nc1c(-c2c(F)cc(F)cc2F)c(Cl)nc2ncnn12)C(F)(F)F	2.8	2.4	1.3	0.8	0.4	
CC(=O)NCCCOc1cc(F)c(-c2c(Cl)nc3ncnn3c2N[C@@H](C)C(F)(F)F)c(F)c1			4.5		1.5	
C[C@H](Nc1c(-c2c(F)cc(OCCCCl)cc2F)c(Cl)nc2ncnn12)C(F)(F)F	0.178	0.16	1.2	0.88		
CC(=O)N(C)CCCOc1cc(F)c(-c2c(Cl)nc3ncnn3c2N[C@@H](C)C(F)(F)F)c(F)c1	0.2	0.02	1.3	0.15		
NS(=O)(=O)c1ccc(NC(NC(=O)c2ccc(Br)cc2)C(Cl)(Cl)Cl)cc1 (configuration not stated)			1			
Fc1cc(F)c(-c2c(Cl)nc(-c3cnccn3)nc2NCC(F)(F)F)c(F)c1			1.5			
C[C@H](Nc1nc(-c2ccccn2)nc(Cl)c1-c1c(F)cc(F)cc1F)C(F)(F)F	4.3	1.5	4.2		0.9	
C[C@H](Nc1c(-c2c(F)cc(OCCCN(C)C)cc2F)c(Cl)nc2ncnn12)C(F)(F)F	4.9	1.3	9.1		1.3	inhibition (INH) [5]: Not Active; fold change (FC) (QBI293 [11]): 2; Activity (Mus musculus): Active; Kp at 1 h [8]: 0.37; Kp uu at 1 h [10]: 0.09
C[C@H](Nc1c(-c2c(F)cc(OCCCF)cc2F)c(Cl)nc2ncnn12)C(F)(F)F			1.4			
COc1ccc(CCN(C)CCCC(C#N)(c2ccc(OC)c(OC)c2)C(C)C)cc1OC (configuration not stated)						inhibition (INH) [5]: Active
C[C@H](Nc1c(-c2c(F)cc(OCCCN)cc2F)c(Cl)nc2ncnn12)C(F)(F)F	1.3	0.04	26.5	0.03	3.4	fold change (FC) (QBI293 [11]): 4.2
CC(C)Nc1nc2nccnc2c(Cl)c1-c1c(F)cc(F)cc1F			1			
C/C1=C/C[C@@H](/C(C)=C/c2csc(C)n2)OC(=O)C[C@H](O)C(C)(C)C(=O)[C@H](C)[C@@H](O)[C@@H](C)CCC1 [EPOTHILONE D]						inhibition (INH) [5]: Active; Activity (QBI293 [12]): Active
CN(C)CCCOc1cc(F)c(-c2c(Cl)nc(-c3ccccn3)nc2NCC(F)(F)F)c(F)c1			0.9			
Fc1cc(F)c(-c2c(Cl)nc(-c3ccccn3)nc2NCC(F)(F)F)c(F)c1			1.6			
CC(C)c1cccc(C(C)C)c1N1C(=O)c2ccc(O)cc2C1=O			1			
C[C@H](Nc1c(-c2c(F)cc(OCCCN3CCOCC3)cc2F)c(Cl)nc2ncnn12)C(F)(F)F	1.2	0.6	4.1	0.49	1.2	
CC(C)Nc1c(-c2c(F)cc(F)cc2F)c(Cl)nc2nccnc12			1			
COc1ccccc1N1CCN(C(=O)c2cc(=O)c3cc(C)cc(C)c3o2)CC1			0.9			
C[C@H](Nc1c(-c2c(F)cc(OCCCNCC(F)(F)F)cc2F)c(Cl)nc2ncnn12)C(F)(F)F	0.16	0.23	2.1	1.5	0.6	
CNCCCOc1cc(F)c(-c2c(Cl)nc3ncnn3c2N[C@@H](C)C(F)(F)F)c(F)c1 [CEVIPABULIN]	2.5	0.092		0.037		inhibition (INH) [5]: Not Active; Activity (QBI293 [12]): Active
C[C@H](Nc1c(-c2c(F)cc(OCCCO)cc2F)c(Cl)nc2ncnn12)C(F)(F)F	0.029	0.078	10.1	2.8	1.2	
C[C@H](Nc1c(-c2c(F)cc(OCCCNC(=O)C(C)(C)C)cc2F)c(Cl)nc2ncnn12)C(F)(F)F	1.5	0.17	2.4		0.7	Kp at 1 h [13]: 0.12
Cc1nnc(Cl)c(-c2c(F)cc(F)cc2F)c1-c1ccc(Cl)s1			1.3			
Cc1nnc(Cl)c(-c2c(F)cc(F)cc2F)c1-c1ccc(Cl)cc1			1.5			
C[C@H](Nc1nc(-c2cnccn2)nc(Cl)c1-c1c(F)cc(OCCCN(C)C)cc1F)C(F)(F)F	2.5	0.86	4.1	0.35	0.5	
